This passage reports Efficacy and ED50 results from ChEMBL document CHEMBL1134551, “The effect of 1,3-diaryl-[1H]-pyrazole-4-acetamides on glucose utilization in ob/ob mice” (2001).

The subject of experiment [1] is Mus musculus. The experiment is described as follows: Percentage efficacy to normalize the blood glucose levels to that of normal mouse in ob/ob mouse after 3 days and 4 hours of 100 mg/kg dose administration; Nonsignificant. In kind it is functional, organism-based. Set-up: dose 100 mg/kg. Put shortly: (§1)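 Adult male C57BL ob/ob mice, n = 6/group, matched on day-0 blood glucose; non-diabetic animals (<150 mg/dL basal) excluded. Oral dosing each morning days 1-3 in 0.5% CMC with 0.2% Tween-80. Tail-nick blood glucose by YSI analyzer. % efficacy = {1 − ([glc]cpd − 100)/([glc]veh − 100)} × 100. Significance by t-test vs vehicle, p < 0.05.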

Experiment [2] concerns Mus musculus. Nature of the experiment: Percentage efficacy to normalize the blood glucose levels to that of normal mouse in ob/ob mouse after 3 days and 8 hours of 30 mg/kg dose administration. It counts as functional. The method in brief: as §1
For experiment [3], the system named is Mus musculus. The experiment is described as follows: Percentage efficacy to normalize the blood glucose levels to that of normal mouse in ob/ob mouse after 3 days and 4 hours of 30 mg/kg dose administration; Nonsignificant. It counts as functional, organism-based. Set-up: dose 30 mg/kg. The method in brief: as §1
The test system of experiment [4] is Mus musculus. The experiment is described as follows: Percentage efficacy to normalize the blood glucose levels to that of normal mouse in ob/ob mouse after 3 days and 8 hours of 100 mg/kg dose administration. It counts as functional. Put shortly:
as §1

Experiment [5] is filed under the species Mus musculus. The experiment is described as follows: Effective dose for glucose lowering in ob/ob mice. It counts as functional. Put shortly:
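ob/ob mice, once-daily oral dosing for 3 days in 0.5% CMC/0.2% Tween-80, or in 40% microemulsion (Cremophor RH40, corn oil-monoglyceride, propylene glycol, ethanol) where stated; tail-nick blood glucose. % efficacy computed as below at selected doses; ED50 from sigmoidal fit of dose-response curve.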

The subject of experiment [6] is Mus musculus. Nature of the experiment: Percentage efficacy to normalize the blood glucose levels to that of normal mouse in ob/ob mouse after 3 days and 4 hours of 100 mg/kg dose administration. In kind it is functional. Put shortly:
as §1

In experiment [7] the test system is Mus musculus. Nature of the experiment: Percentage efficacy to normalize the blood glucose levels to that of normal mouse in ob/ob mouse after 3 days and 4 hours of 30 mg/kg dose administration. It counts as functional. Put shortly: as §1

As for `O=C(Cc1cn(-c2cccc(C(F)(F)F)c2)nc1-c1ccc(Cl)c(Cl)c1)N1CCN(C(c2ccccc2)c2ccccc2)CC1`, the Efficacy entry is “Not significant” in the experiment on Mus musculus [1], 48% in the experiment with Mus musculus [2], “Not significant” in the experiment with Mus musculus [3] and 45% in the experiment with Mus musculus [4].

`CN(C)C(=O)Cc1cn(-c2cccc(C(F)(F)F)c2)nc1-c1ccc2c(c1)Cc1ccccc1-2` came in with a median effective dose (ED50) in the experiment filed under Mus musculus [5] of 0.05 mg/kg/day. The Efficacy is listed as 115% in the experiment on Mus musculus [2], 87% with Mus musculus [6], 113% in the experiment with Mus musculus [7] and 57% in the experiment with Mus musculus [4].

In the experiment listed under Mus musculus [5], `CN(C)C(=O)Cc1cn(-c2cccc(C(F)(F)F)c2)nc1-c1ccc(-c2ccccc2)cc1` yielded an ED50 of 1.3 mg/kg/day. For the same compound, the Efficacy in the experiment on Mus musculus [2] came out at 94%; in the experiment with Mus musculus [6] it was 84%; in the experiment on Mus musculus [7], 80%; with Mus musculus [4], 69%.

By ED50 is commonly meant the dose that gives a 50% effect, or the effect in half of the subjects. Higher therefore signals a need for a large dose.
